Data published in ChEMBL document CHEMBL1153723, “Cytotoxic effects of cardiac glycosides in colon cancer cells, alone and in combination with standard chemotherapeutic drugs” (J Nat Prod, 2009).
Calls of active or inactive are those of the source. The rule behind the calls is not given here.

Key:
[1] = tested on: HCT-116; assay: Cytotoxicity against human HCT116 cells assessed as survival index at 10 uM after 72 hrs by FMCA method; format: functional; settings: HCT-116, 72 h, read-out: Survival
Method in brief: (§1)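 Library screen by FMCA at a final 10 µM (10 mM DMSO stocks diluted in PBS); 5000 cells/well, 72 h at 37 °C, then fluorescein diacetate for 50 min with fluorescence at 485/520 nm. Survival index is well fluorescence as % of control wells after blank subtraction. QC required signal/blank >10 and CV <30% in control and blank wells.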

[2] = tested on: HCT-116; assay: Cytotoxicity against human HCT116 cells after 72 hrs by FMCA method; format: functional, cell-based; settings: HCT-116, 72 h
Method in brief: (§2)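 FMCA: cells seeded at 5000/well onto compound plates at nine concentrations (1:2 serial dilutions in PBS from DMSO solutions), in duplicate, for 72 h at 37 °C. Then washed, given fluorescein diacetate for 50 min at 37 °C, and fluorescence read at 485/520 nm. HT29 and CC20 were grown in DMEM, HCT116 in McCoy's 5A. IC50 from nonlinear regression of log concentration–effect curves; three independent experiments, mean ± SEM.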

[3] = tested on: HCT-116; assay: Cytotoxicity against human HCT116 cells after 72 hrs by FMCA method relative to digoxin; format: functional
[4] = tested on: HT-29; assay: Inhibition of TNF-alpha-stimulated NF-kappaB translocation from cytoplasm to nucleus in human HT-29 cells at 0.4 to 10 uM; format: functional, cell-based
Method in brief: (§3)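 NF-κB activation high-content kit run per manufacturer: TNF-α-stimulated cells treated at 0.4, 2 and 10 µM (or 0.2, 1 and 5 µM). Cytoplasm-to-nucleus translocation of NF-κB quantified by automated imaging (ArrayScan). TNF-α and bortezomib served as controls.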

[5] = tested on: HT-29; assay: Cytotoxicity against human HT-29 cells after 72 hrs by FMCA method relative to digoxin; format: functional
[6] = tested on: HT-29; assay: Cytotoxicity against human HT-29 cells after 72 hrs by FMCA method; format: functional, cell-based; settings: HT-29, 72 h; method in brief: as §2
[7] = Cytotoxicity against human CC20 cells assessed as survival index at 10 uM after 72 hrs by FMCA method; format: functional; settings: CC20, 72 h, read-out: Survival; method in brief: as §1
[8] = tested on: MCF7; assay: Inhibition of TNF-alpha-stimulated NF-kappaB translocation from cytoplasm to nucleus in human MCF7 cells at 0.4 to 10 uM; format: functional, cell-based; method in brief: as §3
[9] = Inhibition of Na+/K+ ATPase relative to digoxin
[10] = Cytotoxicity against human CC20 cells after 72 hrs by FMCA method; format: functional, cell-based; settings: CC20, 72 h; method in brief: as §2
[11] = Cytotoxicity against human CC20 cells after 72 hrs by FMCA method relative to digoxin; format: functional
[12] = tested on: HeLa; assay: Inhibition of TNF-alpha-stimulated NF-kappaB translocation from cytoplasm to nucleus in human HeLa cells at 0.4 to 10 uM; format: functional, cell-based; method in brief: as §3
[13] = tested on: HT-29; assay: Cytotoxicity against human HT-29 cells assessed as survival index at 10 uM after 72 hrs by FMCA method; format: functional; settings: HT-29, 72 h, read-out: Survival; method in brief: as §1
[14] = Cytotoxicity against human colon cancer cells after 72 hrs by FMCA method; format: functional, cell-based; settings: Primary cultures of tumor cells from patients

Row | Structure (SMILES) | viability at 10 µM [1] [%] | IC50 [2] [nM] | Activity [3] | inhibition [4] | Activity [5] | IC50 [6] [nM] | viability at 10 µM [7] [%] | inhibition [8] | Activity [9] | IC50 [10] [nM] | Activity [11] | inhibition [12] | viability at 10 µM [13] [%] | IC50 [14] [nM]
1 | CO[C@H]1C[C@H](O[C@H]2CC[C@@]3(C)[C@H](CC[C@@H]4[C@@H]3CC[C@]3(C)[C@@H](C5=CC(=O)OC5)[C@@H](OC(C)=O)C[C@]43O)C2)O[C@@H](C)[C@@H]1O [OLEANDRIN] | 3 | 80 | 0.3 | inactive | 0.31 | 440 | 2 | inactive | 0.42 | 90 | 0.38 | inactive | 20 | 
2 | C[C@H]1O[C@@H](O[C@H]2[C@@H](O)C[C@H](O[C@H]3[C@@H](O)C[C@H](O[C@H]4CC[C@@]5(C)[C@H](CC[C@@H]6[C@@H]5C[C@@H](O)[C@]5(C)[C@@H](C7=CC(=O)OC7)CC[C@]65O)C4)O[C@@H]3C)O[C@@H]2C)C[C@H](O)[C@@H]1O [DIGOXIN] | 4 | 270 | 1 | inactive | 1 | 1400 | 1 | inactive | 1 | 240 | 1 | inactive | 24 | 100
3 | CO[C@H]1[C@H](O)[C@H](O[C@H]2CC[C@@]3(C=O)[C@H](CC[C@@H]4[C@@H]3CC[C@]3(C)[C@@H](C5=CC(=O)OC5)CC[C@]43O)C2)O[C@@H](C)[C@@H]1O [PERUVOSIDE] | 3 |  |  |  |  |  | 2 |  |  |  |  |  | 24 | 
4 | C[C@@H]1O[C@@H](O[C@H]2CC[C@]3(C=O)[C@H]4CC[C@]5(C)[C@@H](C6=CC(=O)OC6)CC[C@]5(O)[C@@H]4CC[C@]3(O)C2)[C@H](O)[C@H](O)[C@H]1O [CONVALLATOXIN] | 3 | < 40 | 0.04 |  | 0.39 | 550 | 1 |  |  | < 40 | 0.03 |  | 20 | 
5 | C[C@]12CC[C@H](O)C[C@H]1CC[C@@H]1[C@@H]2CC[C@]2(C)[C@@H](C3=CC(=O)OC3)[C@@H](O)C[C@]12O [GITOXIGENIN] | 63 |  |  |  |  |  | 54 |  |  |  |  |  | 81 | 
6 | C[C@]12CC[C@H]3[C@@H](CC[C@]4(O)C[C@@H](O)CC[C@]34C=O)[C@@]1(O)CC[C@@H]2C1=CC(=O)OC1 [STROPHANTHIDIN] | 21 |  |  |  |  |  | 3 |  |  |  |  |  | 58 | 
7 | CC(=O)O[C@H]1C[C@H](O[C@H]2[C@@H](O)C[C@H](O[C@H]3[C@@H](O)C[C@H](O[C@H]4CC[C@@]5(C)[C@H](CC[C@@H]6[C@@H]5C[C@@H](O)[C@]5(C)[C@@H](C7=CC(=O)OC7)CC[C@]65O)C4)O[C@@H]3C)O[C@@H]2C)O[C@H](C)[C@H]1O[C@@H]1O[C@H](CO)[C@@H](O)[C@H](O)[C@H]1O [LANATOSIDE C] | 5 |  |  |  |  |  | 2 |  |  |  |  |  | 40 | 
8 | C[C@@H]1O[C@@H](O[C@@H]2C=C3CC[C@@H]4[C@H](CC[C@]5(C)[C@@H](c6ccc(=O)oc6)CC[C@]45O)[C@@]3(C)CC2)[C@H](O)[C@H](O)[C@H]1O [PROSCILLARIDIN] | 1 | 60 | 0.22 |  | 0.39 | 550 | 3 |  | 0.054 | < 300 | 0.21 |  | 18 | 
9 | CC(=O)O[C@H]1CC[C@@]2(C)[C@H](CC[C@@H]3[C@@H]2CC[C@]2(C)[C@@H](C4=CC(=O)OC4)[C@@H](OC(C)=O)C[C@]32O)C1 [GITOXIGENIN DIACETATE] | 17 |  |  |  |  |  | 2 |  |  |  |  |  | 40 | 
10 | CO[C@H]1[C@H](O)[C@H](O[C@H]2CC[C@@]3(C)[C@H](CC[C@@H]4[C@@H]3CC[C@]3(C)[C@@H](C5=CC(=O)OC5)CC[C@]43O)C2)O[C@@H](C)[C@@H]1O [NERIIFOLIN] | 3 |  |  |  |  |  | 2 |  |  |  |  |  | 19 | 
11 | C[C@@H]1CC[C@@]2(OC1)O[C@H]1[C@@H](O)[C@H]3[C@@H]4CC[C@H]5C[C@@H](O[C@@H]6O[C@H](CO)[C@H](O[C@@H]7O[C@H](CO)C(O)[C@H](O[C@@H]8OC[C@@H](O)[C@H](O)[C@H]8O)[C@H]7O[C@@H]7O[C@H](CO)[C@H](O)[C@H](O[C@@H]8O[C@H](CO)[C@@H](O)[C@H](O)[C@H]8O)[C@H]7O)[C@H](O)[C@H]6O)[C@H](O)C[C@]5(C)[C@H]4CC[C@]3(C)[C@H]1[C@@H]2C (stereo partly drawn) [DIGITONIN] | 62 | 8700 |  |  |  | 5600 | 88 |  |  | 9600 |  |  | 74 | 
12 | C[C@@H]1O[C@@H](O[C@H]2C[C@@H](O)[C@]3(CO)[C@H]4[C@H](O)C[C@]5(C)[C@@H](C6=CC(=O)OC6)CC[C@]5(O)[C@@H]4CC[C@]3(O)C2)[C@H](O)[C@H](O)[C@H]1O [OUABAIN] | 4 |  |  |  |  |  | 3 |  |  |  |  |  | 22 | 
13 | C[C@H]1O[C@@H](O[C@H]2[C@@H](O)C[C@H](O[C@H]3[C@@H](O)C[C@H](O[C@H]4CC[C@@]5(C)[C@H](CC[C@@H]6[C@@H]5CC[C@]5(C)[C@@H](C7=CC(=O)OC7)CC[C@]65O)C4)O[C@@H]3C)O[C@@H]2C)C[C@H](O)[C@@H]1O [DIGITOXIN] | 4 | 740 | 2.74 | inactive | 2.91 | 4070 | 2 | inactive | 0.3 | 410 | 1.71 | inactive | 28 | 100
14 | CO[C@H]1C[C@H](O[C@H]2CC[C@]3(C=O)[C@H]4CC[C@]5(C)[C@@H](C6=CC(=O)OC6)CC[C@]5(O)[C@@H]4CC[C@]3(O)C2)O[C@H](C)[C@H]1O [CYMARIN] | 4 |  |  |  |  |  | 2 |  |  |  |  |  | 26 | 
15 | C[C@]12CC[C@H](O)C[C@H]1CC[C@@H]1[C@@H]2[C@H](O)C[C@]2(C)[C@@H](C3=CC(=O)OC3)CC[C@]12O [SARMENTOGENIN] | 26 |  |  |  |  |  | 4 |  |  |  |  |  | 63 | 
